From PubChem
This is a sample that favours compounds with a hit; in the whole collection about 4.6% have one here.
CHO parental Ca: ATP-evoked calcium signal inhibitors, parental CHO, primary screen, counter-screen for OX1R antagonist project, cell-based, fluorescence, Fluo-8 calcium dye. parental CHO-K1, ATP-induced calcium, Fluo-8 fluorescence. inhibition, % at 5.6 µM. 330,000 tested, 0.63% active. AID 463079, 2010;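 active = inhibition above that plate's mean sample inhibition plus 3 SD, cut at about 26% in these data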;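 note: 0% = ATP-challenged DMSO wells and 100% = DMSO wells without ATP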
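Test system: untransfected parental CHO cell line; also added: ATP stimulus; dosing: 5.6 µM, single dose; signal: calcium-sensitive Fluo-8 fluorescence; measure: percent inhibition of ATP-evoked calcium rise, normalized to controls; benchmarks: low control ATP plus DMSO, high control DMSO only; replication: one well per compound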
TAAR1 agonist: human TAAR1 agonists, primary screen, Fluo-8 calcium fluorescence, CHO RD-HGA16 cells; AID 624467, 2012; vehicle wells 0%, saturating PEA agonist 100%; activation, % at 3 µM; 360,000 tested, 0.99% active;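 active = activation above the mean activation of all test compounds in the run plus 3 SD, cut at about 38% in these data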
Target sequence (Q96RJ0 whole entry, looked up): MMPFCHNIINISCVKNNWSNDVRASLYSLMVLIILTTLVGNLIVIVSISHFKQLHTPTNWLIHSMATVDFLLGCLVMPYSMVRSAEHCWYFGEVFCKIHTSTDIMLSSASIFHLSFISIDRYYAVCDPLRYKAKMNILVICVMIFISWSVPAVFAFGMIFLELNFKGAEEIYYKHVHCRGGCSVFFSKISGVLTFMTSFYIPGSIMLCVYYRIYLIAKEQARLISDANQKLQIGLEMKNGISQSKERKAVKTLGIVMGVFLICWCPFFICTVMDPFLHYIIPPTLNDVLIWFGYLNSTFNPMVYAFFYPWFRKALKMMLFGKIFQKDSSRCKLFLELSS
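test system = CHO RD-HGA16 cells carrying human TAAR1 plus Gα16 | schedule = 17-24 h seeding, 75 min 37 °C dye, 30 min RT | compound dosing = 3 µM single concentration | control set = DMSO and PEA EC100 | replicates = n 1 | signal = Fluo-8 fluorescence, 5 s baseline then 140 s kinetic read | measure = percent activation vs PEA EC100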
OX1R antag-1: antagonists of human orexin 1 receptor (OX1R); inhibition, % at 6.6 µM; OX1R-expressing cells, FRET antagonist read-out; 330,000 tested, 1.8% active; Orexin/Hypocretin receptor type 1 (Homo sapiens), O43613; in the data active = inhibition mostly above about 38%, no sharp cut-off; inactive = mostly below about 40%;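 note: 0% = agonist challenge alone and 100% = reference antagonist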
GPR7 antag: GPR7 receptor antagonists, primary screen, cell-based, fluorescence, single concentration; inhibition, % at 4.4 µM; 290,000 tested, 1.1% active; Neuropeptides B/W receptor type 1 (Homo sapiens), P48145; GPR7-expressing cells, fluorescence antagonist assay; AID 1861, 2009; in the data active = inhibition above about 16%, passing the limit was not always enough;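 note: cells stimulated with the agonist NPW; 0% = agonist with vehicle and 100% = vehicle without agonist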
Target sequence (P48145 whole entry, looked up): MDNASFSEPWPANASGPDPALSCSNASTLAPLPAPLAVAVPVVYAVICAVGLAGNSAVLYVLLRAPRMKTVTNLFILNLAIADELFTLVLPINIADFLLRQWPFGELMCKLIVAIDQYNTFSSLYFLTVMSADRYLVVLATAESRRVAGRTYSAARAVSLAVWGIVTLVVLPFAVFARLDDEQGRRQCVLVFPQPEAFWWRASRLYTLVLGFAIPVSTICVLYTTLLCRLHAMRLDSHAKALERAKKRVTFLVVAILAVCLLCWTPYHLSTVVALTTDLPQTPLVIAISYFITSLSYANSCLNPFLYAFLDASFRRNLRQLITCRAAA
TAAR1 antagonist: human TAAR1 antagonists, primary screen, Fluo-8 calcium fluorescence, CHO RD-HGA16 cells | Trace amine-associated receptor 1 (Homo sapiens), Q96RJ0 | antagonist | inhibition, % at 3 µM | 360,000 tested, 1.5% active;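 active = inhibition above a per-plate cutoff, the mean inhibition of test compounds on that plate plus 3 SD, cut at about 49% in these data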;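 note: 0% = DMSO plus EC80 beta-PEA response and 100% = DMSO alone without agonist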
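Test system: CHO RD-HGA16 cells bearing hTAAR1 | Reagent: β-PEA, EC80 | Compound dosing: 3 µM, single point | Schedule: Dye loading 75 min at 37 °C, then 30 min room temperature | Signal: Calcium fluorescence with Fluo-8 | Evaluation: Percent inhibition of PEA-evoked calcium signal, max/basal emission ratio | Control set: DMSO-only wells and EC80 β-PEA-stimulated wells | Repeats: Singlicate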
OX1R antag-2: OX1R (HCRTR1) antagonists, primary screen, fluorescence, CHO/OX1R cells, Fluo-8 calcium, orexin A | Orexin/Hypocretin receptor type 1 (Homo sapiens), O43613 | Fluo-8 calcium fluorescence | inhibition, % at 5 µM | 330,000 tested, 0.43% active | AID 434989, 2010;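 active = inhibition above its plate's threshold, mean inhibition of all tested compounds on the plate plus 3 SD, cut at about 37% in these data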;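 note: 0% = orexin A challenge wells and 100% = SB-334867-A antagonist wells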
Active calls of the source: *; · = no result shown.

SMILES	CHO parental Ca	TAAR1 agonist	OX1R antag-1	GPR7 antag	TAAR1 antagonist	OX1R antag-2
CCN(CCOC(=O)Nc1ccc(Cl)cc1)C(=O)Nc1ccc(Cl)cc1	·	5.1	·	·	10.3	·
NC(CCc1ccccc1)c1csc(NC(=O)Nc2cccc(Cl)c2)n1 (stereo not given)	·	39.0*	·	·	46.3	·
CCN(CC)C(=O)c1ccc(COc2ccc(Cl)c(C)c2)o1	44.2*	2.8	19.0	3.0	20.2	-12.6
Cc1ccc(S(=O)(=O)NCc2ccc3c(c2)OCO3)cc1C	1.0	-1.7	33.5	12.9	9.7	-9.6
COc1cc(NC(=O)C[n+]2ccc(C(=O)c3ccccc3)cc2)cc(OC)c1	-0.4	-3.3	42.5*	·	4.6	4.9
CCOC(=O)/C(=N/Nc1ccc(Cl)cc1)S(=O)(=O)c1ccccc1	-24.0	5.4	38.0	2.5	20.8	-44.3
COc1cc(CNCCc2c[nH]c3ccccc23)ccc1OCc1ccccc1F	6.3	9.3	7.1	23.7	-15.9	12.3
O=C(COC(=O)CSc1ccc(F)cc1)NCC1CCCCC1	-6.5	1.0	10.6	-11.5	-34.1	3.6
C#CCOCCOCCOCCNc1nc(N2CCN(C(=O)CCCCCCCCCCNC(=O)Cn3cc(C[C@@H](C)O)nn3)CC2)nc(N2CCN(C(=O)CCCCCCCCCCNC(=O)[C@H](CO)n3cc(CCCSC)nn3)CC2)n1	-1.7	3.0	-11.8	·	49.1*	11.4
C[C@@H](C(=O)NCc1ccccn1)[C@H]1C[C@]1(C)[C@H](NC(=O)OCc1ccccc1)c1ccccc1	-25.1	15.6	21.0	1.7	49.1*	-22.5
CCOC(=O)c1c(NC(=O)CN2CCN(C(=O)c3ccco3)CC2)sc2c1CCCC2	60.0*	7.7	15.4	0.5	8.7	70.4*
Cn1c(=O)c2nc(SCc3ccccc3)n(C)c2n(C)c1=O	·	1.1	·	·	-14.6	·
Cc1ccc(CNC(=O)/C(C#N)=C\c2ccc(N(C)C)cc2)cc1	9.9	·	16.7	-6.0	·	-5.2
O=[N+]([O-])c1cccc(-c2nnc(-c3ccccc3)o2)c1	-3.6	-0.8	24.0	2.7	5.0	-7.0
Cc1ccc(C(=O)Nc2ccc(Oc3cccc(C(F)(F)F)c3)nc2)cc1	-1.4	39.5*	13.7	-23.9	32.3	-10.7
COc1ccc(/C=C/C(=O)OCC(=O)NC2CCCC(C)C2C)c(OC)c1 (stereo not given)	-14.9	-1.7	9.9	·	-2.2	3.5
Cc1ccc(C(=O)NC(=S)NNC(=O)c2ccccc2[N+](=O)[O-])cc1	1.9	37.8*	13.4	-13.4	3.2	-11.1
O=C(COC(=O)/C=C/c1ccc(F)cc1)Nc1ccc2[nH]c(=O)[nH]c2c1	5.0	1.2	19.9	·	-0.8	2.6
COc1ccc([N+](=O)[O-])cc1N(CC(O)CN(C)C)S(=O)(=O)c1ccc(C)cc1 (stereo not given)	-15.3	-1.1	8.1	-3.9	-12.4	-8.9
O=C(CN1CCOc2ccccc21)NC1CCN(Cc2ccccc2)CC1	-6.5	-0.6	25.7	0.8	-6.8	-19.2
CCC(CO)Oc1cc(NCc2ccc(O)cc2)c2ncn(C(C)C)c2c1 (stereo not given)	-14.3	1.2	1.9	·	4.1	-23.8
CCCn1c(NC(=O)c2ccco2)nc2ccccc21	-14.4	0.3	6.9	-4.0	5.7	-21.4
CCOC(=O)c1sc(NC(=O)Nc2ccc(Cl)cc2)nc1C	42.9*	26.4	67.4	4.6	27.8	42.6
Cc1ccc2cccc(NC(=S)NC(=O)c3ccnn3C)c2n1	-44.8	0.8	48.0*	-3.1	-1.0	21.9
COc1cc(OC)cc(-c2nnc(SCc3c(F)cccc3Cl)o2)c1	37.6*	2.4	33.3	11.4	29.6	-18.4
SMILES	CHO parental Ca	TAAR1 agonist	OX1R antag-1	GPR7 antag	TAAR1 antagonist	OX1R antag-2
OCCSc1nc(-c2ccccc2)nc2ccc(F)cc12	-16.8	3.2	47.2*	-6.6	-12.1	-15.0
CCCCCCCCCCCCCCCC[N+](C)(C)CCl	·	0.8	·	·	63.3*	·
CN1C(=O)c2ccc(C(=O)Nc3nccs3)cc2C1=O	-10.2	0.9	72.5*	9.4	7.8	-19.2
COc1ccc2cc(C(=O)CS(=O)(=O)c3ccc(Cl)cc3)c(=O)oc2c1	·	0.5	·	·	6.4	·
COc1ccccc1NC(=O)C/C(N)=N/OCC(=O)Nc1cccc(Cl)c1	-14.3	4.6	7.5	·	-0.1	3.3
O=S(=O)(c1ccccc1)N1CCN(c2ccnc3cc(Cl)ccc23)CC1	88.7*	6.4	28.6	10.6	39.1	38.3
Cc1cc(C(C)(C)C)oc1C(=O)N(CC(=O)NC1CCCC1)c1ccc(F)cc1	-8.8	35.0	54.5*	16.3	14.7	0.4
Cc1ccccc1OCCOc1cccc(/C=N/NC(=O)Cc2nnc(N)s2)c1	53.5*	14.2	61.7	22.4	48.9*	47.7*
Cc1coc2c(C)c3oc(=O)c(CCC(=O)N[C@@H](C)C(=O)N[C@@H](Cc4ccccc4)C(=O)O)c(C)c3cc12	-9.7	-0.3	44.8*	-13.4	-2.5	-8.1
COc1ccc(C(=O)NNC(=S)Nc2ccccc2)cc1	8.7	-0.4	23.7	-12.0	-25.6	5.8
CCCCN(C(=O)Cn1nnc2ccccc21)C(C(=O)NCCOC)c1ccccc1 (stereo not given)	-13.4	2.4	18.1	19.4*	-13.7	-36.0
CCOCCCn1c(=N)c(C(=O)NCCN2CCOCC2)cc2c(=O)n3cccc(C)c3nc21	-6.3	2.2	56.6*	-2.8	7.6	-17.5
CSc1cccc(NS(=O)(=O)c2ccc3c(c2)CCN3C(C)=O)c1	64.5*	11.7	22.3	33.0	30.3	47.2
Cc1noc(C)c1COc1ccccc1C(=O)N(C)Cc1ccc(C(C)(C)C)cc1	27.1	24.4	12.4	·	48.1	47.6*
CCOC(=O)c1[nH]c(C)c(CN(C(C)=O)c2ccc(OCC)cc2)c1C	-13.3	4.6	8.7	22.1*	4.6	-23.0
COc1ccccc1CNC(=O)COC(=O)/C=C/c1cccs1	-5.6	1.1	11.2	19.0*	-5.7	-8.2
O=C(O)c1cnn2c(C(F)(F)F)cc(-c3ccco3)nc12	1.5	2.3	48.6*	-5.2	-3.2	-3.8
COC(=O)c1cn(NC(=O)Cc2ccc(OC)c(OC)c2)c(=O)c2ccccc12	-13.3	2.2	47.8*	-2.3	-3.7	-8.1
Cn1nnnc1NCc1cccc(Cl)c1	4.8	-0.8	3.9	-1.6	3.0	-3.9
COc1ccc(CCNC(=O)c2[nH]c(C)c(C(C)=O)c2C)cc1	-29.6	12.7	22.7	9.1	5.1	-25.7
